# ChEMBL document CHEMBL5329146, “Thiourea derivatives containing 4-arylthiazoles and d-glucose moiety: design, synthesis, antimicrobial activity evaluation, and molecular docking/dynamics simulations” (RSC Med Chem, 2023)
# Experiments:
# [1] = tested on: Bacillus subtilis; assay: Antibacterial activity against Bacillus subtilis assessed as inhibition of visible bacterial growth incubated for 18 to 20 hrs by microbroth dilution method; type: functional; conditions: time 18-20 hrs
# Outline: (§1)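 Inoculum was a 4–6 h broth culture adjusted to 0.5 McFarland turbidity and diluted to a final 5 × 10^5 CFU mL−1. Plates were incubated at 35 °C for 18–20 h. MIC was the lowest concentration giving complete inhibition of visible growth. Run three times.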
# [2] = tested on: Clostridioides difficile; assay: Antibacterial activity against Clostridium difficile assessed as inhibition of visible bacterial growth incubated for 18 to 20 hrs by microbroth dilution method; type: functional; conditions: time 18-20 hrs
# [3] = tested on: Staphylococcus aureus; assay: Antibacterial activity against Staphylococcus aureus assessed as inhibition of visible bacterial growth incubated for 18 to 20 hrs by microbroth dilution method; type: functional; conditions: time 18-20 hrs; outline: as §1
# [4] = tested on: Staphylococcus epidermidis; assay: Antibacterial activity against Staphylococcus epidermidis assessed as inhibition of visible bacterial growth incubated for 18 to 20 hrs by microbroth dilution method; type: functional; conditions: time 18-20 hrs; outline: as §1
# [5] = tested on: Streptococcus pneumoniae; assay: Antibacterial activity against Streptococcus pneumoniae assessed as inhibition of visible bacterial growth incubated for 18 to 20 hrs by microbroth dilution method; type: functional; conditions: time 18-20 hrs
# [6] = tested on: Escherichia coli; assay: Antibacterial activity against Escherichia coli assessed as inhibition of visible bacterial growth incubated for 18 to 20 hrs by microbroth dilution method; type: functional; conditions: time 18-20 hrs; outline: as §1
# [7] = tested on: Klebsiella pneumoniae; assay: Antibacterial activity against Klebsiella pneumoniae assessed as inhibition of visible bacterial growth incubated for 18 to 20 hrs by microbroth dilution method; type: functional; conditions: time 18-20 hrs; outline: as §1
# [8] = tested on: Pseudomonas aeruginosa; assay: Antibacterial activity against Pseudomonas aeruginosa assessed as inhibition of visible bacterial growth incubated for 18 to 20 hrs by microbroth dilution method; type: functional; conditions: time 18-20 hrs; outline: as §1
# [9] = tested on: Salmonella typhimurium; assay: Antibacterial activity against Salmonella typhimurium assessed as inhibition of visible bacterial growth incubated for 18 to 20 hrs by microbroth dilution method; type: functional, Salmonella enterica subsp. enterica serovar Typhimurium; conditions: Salmonella enterica; time 18-20 hrs; outline: as §1
# [10] = tested on: Aspergillus niger; assay: Antifungal activity against Aspergillus niger assessed as inhibition of fungal growth incubated for 72 hrs by agar dilution method; type: functional
# Outline: (§2)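 Agar dilution on Sabouraud dextrose agar, with compound solutions at 400 down to 0.78 μg mL−1 (twofold series). Fungal suspensions containing […] were applied to agar plates serially diluted with test compound. Plates were incubated at 35 °C, and MIC was read after 72 h. Experiments were performed three times.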
# [11] = tested on: Aspergillus flavus; assay: Antifungal activity against Aspergillus flavus assessed as inhibition of fungal growth incubated for 72 hrs by agar dilution method; type: functional; outline: as §2
# [12] = tested on: Candida albicans; assay: Antifungal activity against Candida albicans assessed as inhibition of fungal growth incubated for 72 hrs by agar dilution method; type: functional; outline: as §2
# [13] = tested on: Saccharomyces cerevisiae; assay: Antifungal activity against Saccharomyces cerevisiae assessed as inhibition of fungal growth incubated for 72 hrs by agar dilution method; type: functional; outline: as §2
# [14] = tested on: Fusarium oxysporum; assay: Antifungal activity against Fusarium oxysporum assessed as inhibition of fungal growth incubated for 72 hrs by agar dilution method; type: functional; outline: as §2
# [15] = target: DNA gyrase (Staphylococcus aureus, UniProt P0A0K8+P20831); assay: Inhibition of Staphylococcus aureus DNA gyrase incubated for 30 mins in presence of relaxed plasmid DNA by supercoiling based gel electrophoresis analysis; type: protein-complex assay
# Chain of DNA gyrase (P0A0K8 whole entry): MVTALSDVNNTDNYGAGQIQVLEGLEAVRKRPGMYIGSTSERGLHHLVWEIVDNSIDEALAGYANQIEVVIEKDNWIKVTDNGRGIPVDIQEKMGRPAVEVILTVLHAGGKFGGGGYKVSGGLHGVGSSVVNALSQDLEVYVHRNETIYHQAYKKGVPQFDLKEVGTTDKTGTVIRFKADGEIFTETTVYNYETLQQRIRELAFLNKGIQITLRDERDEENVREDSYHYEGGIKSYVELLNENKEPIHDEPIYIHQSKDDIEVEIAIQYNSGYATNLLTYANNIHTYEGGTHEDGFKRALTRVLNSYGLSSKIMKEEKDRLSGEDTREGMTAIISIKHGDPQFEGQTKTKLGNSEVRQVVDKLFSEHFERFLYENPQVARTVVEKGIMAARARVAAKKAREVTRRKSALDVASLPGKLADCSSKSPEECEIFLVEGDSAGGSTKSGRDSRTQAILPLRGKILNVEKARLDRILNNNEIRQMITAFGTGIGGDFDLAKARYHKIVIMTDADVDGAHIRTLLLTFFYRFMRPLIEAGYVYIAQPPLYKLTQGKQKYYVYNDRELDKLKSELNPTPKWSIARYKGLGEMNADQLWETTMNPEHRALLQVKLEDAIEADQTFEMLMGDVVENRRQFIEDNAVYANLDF
# Chain of DNA gyrase (P20831 whole entry): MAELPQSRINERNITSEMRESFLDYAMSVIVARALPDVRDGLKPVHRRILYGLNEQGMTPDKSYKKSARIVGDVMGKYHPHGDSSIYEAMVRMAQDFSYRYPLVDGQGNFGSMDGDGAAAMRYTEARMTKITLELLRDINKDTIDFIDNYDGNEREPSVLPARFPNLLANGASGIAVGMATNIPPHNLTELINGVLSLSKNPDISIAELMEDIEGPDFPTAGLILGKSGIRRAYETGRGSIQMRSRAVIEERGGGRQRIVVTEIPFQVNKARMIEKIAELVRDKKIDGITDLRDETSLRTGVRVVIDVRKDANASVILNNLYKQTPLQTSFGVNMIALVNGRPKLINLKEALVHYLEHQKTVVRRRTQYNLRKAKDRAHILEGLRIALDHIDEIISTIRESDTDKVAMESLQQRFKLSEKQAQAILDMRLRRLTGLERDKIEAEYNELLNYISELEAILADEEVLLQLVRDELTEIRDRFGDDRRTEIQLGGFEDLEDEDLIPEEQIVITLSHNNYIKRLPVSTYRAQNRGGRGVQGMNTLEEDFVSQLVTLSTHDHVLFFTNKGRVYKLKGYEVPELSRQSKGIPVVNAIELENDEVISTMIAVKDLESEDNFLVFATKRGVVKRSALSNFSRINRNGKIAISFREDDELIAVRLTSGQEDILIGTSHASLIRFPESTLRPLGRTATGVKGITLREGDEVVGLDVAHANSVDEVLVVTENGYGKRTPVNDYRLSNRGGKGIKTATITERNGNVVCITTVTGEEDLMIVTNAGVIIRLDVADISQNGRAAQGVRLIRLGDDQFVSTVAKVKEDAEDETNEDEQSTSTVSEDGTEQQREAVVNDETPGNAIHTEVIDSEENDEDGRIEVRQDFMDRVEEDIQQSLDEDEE
# [16] = target: Topoisomerase IV (Staphylococcus aureus, UniProt P0C1S7+P0C1U9); assay: Inhibition of Staphylococcus aureus DNA topoisomerase 4 using supercoiled plasmid DNA as substrate; type: protein-complex assay
# Chain of Topoisomerase IV (P0C1U9 whole entry): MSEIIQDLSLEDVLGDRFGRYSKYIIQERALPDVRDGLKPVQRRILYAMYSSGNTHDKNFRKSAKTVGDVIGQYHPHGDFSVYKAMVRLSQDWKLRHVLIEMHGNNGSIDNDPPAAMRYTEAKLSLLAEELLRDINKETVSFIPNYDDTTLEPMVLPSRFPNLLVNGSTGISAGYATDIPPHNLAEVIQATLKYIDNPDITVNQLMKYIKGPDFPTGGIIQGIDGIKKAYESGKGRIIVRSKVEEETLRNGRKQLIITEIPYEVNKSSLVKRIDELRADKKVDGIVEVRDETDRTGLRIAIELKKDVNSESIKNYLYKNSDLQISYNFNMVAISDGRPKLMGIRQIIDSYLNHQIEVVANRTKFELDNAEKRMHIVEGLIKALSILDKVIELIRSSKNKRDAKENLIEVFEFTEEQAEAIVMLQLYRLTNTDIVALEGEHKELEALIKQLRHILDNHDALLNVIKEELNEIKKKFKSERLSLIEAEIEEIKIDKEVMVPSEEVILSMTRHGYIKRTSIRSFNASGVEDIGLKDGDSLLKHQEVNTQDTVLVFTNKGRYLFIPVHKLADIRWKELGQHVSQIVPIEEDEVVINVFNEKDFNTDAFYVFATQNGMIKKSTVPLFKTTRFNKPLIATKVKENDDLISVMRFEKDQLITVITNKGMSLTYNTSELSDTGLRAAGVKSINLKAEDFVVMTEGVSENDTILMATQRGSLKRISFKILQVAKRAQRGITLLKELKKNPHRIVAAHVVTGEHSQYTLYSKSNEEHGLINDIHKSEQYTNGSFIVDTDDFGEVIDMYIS
# Chain of Topoisomerase IV (P0C1S7 whole entry): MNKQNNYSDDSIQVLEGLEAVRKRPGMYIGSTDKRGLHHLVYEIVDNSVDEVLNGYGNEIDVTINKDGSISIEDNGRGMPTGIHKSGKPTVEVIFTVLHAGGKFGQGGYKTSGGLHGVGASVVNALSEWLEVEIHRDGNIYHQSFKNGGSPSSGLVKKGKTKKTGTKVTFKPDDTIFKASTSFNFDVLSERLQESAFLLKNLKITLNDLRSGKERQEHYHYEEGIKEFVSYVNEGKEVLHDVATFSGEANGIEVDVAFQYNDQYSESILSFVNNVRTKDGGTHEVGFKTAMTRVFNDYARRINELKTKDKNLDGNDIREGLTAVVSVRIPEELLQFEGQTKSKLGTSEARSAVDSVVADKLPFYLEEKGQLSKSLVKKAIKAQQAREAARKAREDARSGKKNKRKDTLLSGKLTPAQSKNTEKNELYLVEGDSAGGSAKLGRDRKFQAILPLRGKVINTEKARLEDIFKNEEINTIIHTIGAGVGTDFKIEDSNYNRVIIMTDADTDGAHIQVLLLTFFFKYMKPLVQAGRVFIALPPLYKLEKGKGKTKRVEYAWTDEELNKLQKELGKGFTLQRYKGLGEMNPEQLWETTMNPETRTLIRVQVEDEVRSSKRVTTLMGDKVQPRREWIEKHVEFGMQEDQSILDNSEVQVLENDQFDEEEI
# [17] = target: Dihydrofolate reductase (Staphylococcus aureus, UniProt P0A017); assay: Inhibition of Staphylococcus aureus DHFR preincubated for 5 mins followed by dihydrofolic acid addition and measured for 10 mins by absorbance based assay
# Chain of Dihydrofolate reductase (P0A017 whole entry): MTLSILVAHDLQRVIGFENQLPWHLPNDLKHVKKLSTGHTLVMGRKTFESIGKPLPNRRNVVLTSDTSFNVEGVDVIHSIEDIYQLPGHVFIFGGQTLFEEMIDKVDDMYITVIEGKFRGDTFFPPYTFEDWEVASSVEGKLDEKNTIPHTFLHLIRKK
SMILES,MIC [1],MIC [2],MIC [3],MIC [4],MIC [5],MIC [6],MIC [7],MIC [8],MIC [9],MIC [10],MIC [11],MIC [12],MIC [13],MIC [14],IC50 [15],IC50 [16],IC50 [17]
CC(=O)OC[C@H]1O[C@@H](NC(=S)Nc2nc(-c3cccc([N+](=O)[O-])c3)cs2)[C@H](OC(C)=O)[C@@H](OC(C)=O)[C@@H]1OC(C)=O,6.25 µg/mL,0.78 µg/mL,6.25 µg/mL,12.5 µg/mL,0.78 µg/mL,0.78 µg/mL,3.12 µg/mL,3.12 µg/mL,3.12 µg/mL,3.12 µg/mL,0.78 µg/mL,100 µg/mL,6.25 µg/mL,50 µg/mL,–,–,–
COc1ccc(-c2csc(NC(=S)N[C@@H]3O[C@H](COC(C)=O)[C@@H](OC(C)=O)[C@H](OC(C)=O)[C@H]3OC(C)=O)n2)cc1[N+](=O)[O-],50 µg/mL,200 µg/mL,0.78 µg/mL,50 µg/mL,6.25 µg/mL,200 µg/mL,0.78 µg/mL,0.78 µg/mL,50 µg/mL,100 µg/mL,1.56 µg/mL,12.5 µg/mL,200 µg/mL,25 µg/mL,1250 nM,67300 nM,130 nM
CC(=O)OC[C@H]1O[C@@H](NC(=S)Nc2nc(-c3ccc(Br)cc3)cs2)[C@H](OC(C)=O)[C@@H](OC(C)=O)[C@@H]1OC(C)=O,3.12 µg/mL,6.25 µg/mL,12.5 µg/mL,25 µg/mL,50 µg/mL,1.56 µg/mL,6.25 µg/mL,100 µg/mL,0.78 µg/mL,50 µg/mL,3.12 µg/mL,50 µg/mL,25 µg/mL,0.78 µg/mL,–,–,–
CC(=O)OC[C@H]1O[C@@H](NC(=S)Nc2nc(-c3ccccc3)cs2)[C@H](OC(C)=O)[C@@H](OC(C)=O)[C@@H]1OC(C)=O,25 µg/mL,50 µg/mL,200 µg/mL,0.78 µg/mL,25 µg/mL,100 µg/mL,25 µg/mL,6.25 µg/mL,400 µg/mL,0.78 µg/mL,50 µg/mL,3.12 µg/mL,1.56 µg/mL,6.25 µg/mL,–,–,–
CC(=O)OC[C@H]1O[C@@H](NC(=S)Nc2nc(-c3ccc(Cl)cc3)cs2)[C@H](OC(C)=O)[C@@H](OC(C)=O)[C@@H]1OC(C)=O,12.5 µg/mL,12.5 µg/mL,3.12 µg/mL,3.12 µg/mL,400 µg/mL,50 µg/mL,12.5 µg/mL,200 µg/mL,12.5 µg/mL,25 µg/mL,25 µg/mL,25 µg/mL,3.12 µg/mL,3.12 µg/mL,2820 nM,68700 nM,230 nM
COc1ccc(-c2csc(NC(=S)N[C@@H]3O[C@H](COC(C)=O)[C@@H](OC(C)=O)[C@H](OC(C)=O)[C@H]3OC(C)=O)n2)cc1,400 µg/mL,3.12 µg/mL,1.56 µg/mL,100 µg/mL,3.12 µg/mL,3.12 µg/mL,1.56 µg/mL,12.5 µg/mL,6.25 µg/mL,6.25 µg/mL,6.25 µg/mL,0.78 µg/mL,12.5 µg/mL,12.5 µg/mL,1370 nM,79200 nM,170 nM
CC(=O)OC[C@H]1O[C@@H](NC(=S)Nc2nc(-c3ccc(C)cc3)cs2)[C@H](OC(C)=O)[C@@H](OC(C)=O)[C@@H]1OC(C)=O,100 µg/mL,25 µg/mL,25 µg/mL,400 µg/mL,12.5 µg/mL,6.25 µg/mL,200 µg/mL,50 µg/mL,25 µg/mL,12.5 µg/mL,12.5 µg/mL,400 µg/mL,0.78 µg/mL,200 µg/mL,–,–,–
CCc1ccc(-c2csc(NC(=S)N[C@@H]3O[C@H](COC(C)=O)[C@@H](OC(C)=O)[C@H](OC(C)=O)[C@H]3OC(C)=O)n2)cc1,0.78 µg/mL,400 µg/mL,400 µg/mL,6.25 µg/mL,100 µg/mL,12.5 µg/mL,50 µg/mL,25 µg/mL,100 µg/mL,200 µg/mL,200 µg/mL,6.25 µg/mL,400 µg/mL,400 µg/mL,–,–,–
OC(Cn1cncn1)(Cn1cncn1)c1ccc(F)cc1F [FLUCONAZOLE],–,–,–,–,–,–,–,–,–,1.56 µg/mL,0.78 µg/mL,0.78 µg/mL,0.78 µg/mL,0.78 µg/mL,–,–,–
Clc1ccc(COC(Cn2ccnc2)c2ccc(Cl)cc2Cl)c(Cl)c1 (configuration not stated) [MICONAZOLE],–,–,–,–,–,–,–,–,–,1.56 µg/mL,1.56 µg/mL,3.12 µg/mL,3.12 µg/mL,3.12 µg/mL,–,–,–
CN[C@H](CC(C)C)C(=O)N[C@H]1C(=O)N[C@@H](CC(N)=O)C(=O)N[C@H]2C(=O)N[C@H]3C(=O)N[C@H](C(=O)N[C@H](C(=O)O)c4cc(O)cc(O)c4-c4cc3ccc4O)[C@H](O)c3ccc(c(Cl)c3)Oc3cc2cc(c3O[C@@H]2O[C@H](CO)[C@@H](O)[C@H](O)[C@H]2O[C@H]2C[C@](C)(N)[C@H](O)[C@H](C)O2)Oc2ccc(cc2Cl)[C@H]1O [VANCOMYCIN],1.56 µg/mL,1.56 µg/mL,1.56 µg/mL,0.78 µg/mL,1.56 µg/mL,–,–,–,–,–,–,–,–,–,–,–,–
O=C(O)c1cn(C2CC2)c2cc(N3CCNCC3)c(F)cc2c1=O [CIPROFLOXACIN],3.12 µg/mL,–,3.12 µg/mL,3.12 µg/mL,–,–,1.56 µg/mL,1.56 µg/mL,1.56 µg/mL,–,–,–,–,–,–,–,–
